# Bioassay records: PubChem, several laboratories
# Sampled rows, rich in hits. Any-hit rate of the full collection: about 12%.
# WT yeast gro inh: growth inhibition of WT yeast, mitochondrial fusion screen | mitochondrial fusion phenotypic screen, WT strain | inhibition, % at 10 µM | hit rate 2.1% among 190,000; in the data active means inhibition above about 58%; tested in S. cerevisiae
# Diaph act CS: activates diaphorase or chemically reduces, flagging diaphorase assay artifacts. Diaphorase/resazurin coupled assay, resorufin fluorescence, 16 min; stronger effect = higher value; 1 = vehicle wells, 0 = NADH-free wells. activation factor at 20 µM. hit rate 0.005% among 190,000. AID 1229;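 active means diaphorase activity raised at least twofold by the compound at 20 µM; inactive means activation factor below 2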
#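 Material: purified diaphorase enzyme from Clostridium kluyveri / Medium: HEPES pH 7.4 buffer with MgCl2 and Tween 20 / Schedule: enzyme reaction of 16 min at room temperature / Measured by: resorufin fluorescence, excitation 544 nm, emission 590 nm / Evaluation: rise in resorufin formation, marking diaphorase activation or chemical reduction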
# Diaph inh CS: inhibits diaphorase or chemically oxidizes, flagging diaphorase assay artifacts. hit rate 0.69% among 190,000. diaphorase resazurin-to-resorufin fluorescence, NADH, 16 min; bacterial (C. kluyveri) enzyme, not human. inhibition, % at 20 µM;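 active means primary screen inhibition at 20 µM above a set limit, cut at about 50% in these data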;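 further: plate controls were DMSO with full reaction for no effect and wells lacking NADH for full effect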
#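 Test system: Clostridium kluyveri diaphorase enzyme / Quantity: diaphorase at 0.14 U/mL in enzyme working solution / Incubation: 16-min room-temperature incubation before reading / Benchmarks: NADH-free wells as positive control, DMSO-only neutral wells / Signal: resorufin fluorescence 544/590 nm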
# KCC2 mod: modulators of human KCC2 chloride dependent transport. B-score of Tl+ flux slope (higher = more flux/activation; lower = inhibition) at 10 µM. Q9H2X9. AID 1456. hit rate 2.2% among 190,000. KCC2 cells, thallium flux FluoZin-2 fluorescence;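 active means thallium flux slope and its plate-corrected score both differing from the plate sample mean at a set confidence after two filtering rounds, in either direction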;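 further: slope of fluorescence scaled to starting intensity during 10 to 20 s after thallium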
# Target sequence (Q9H2X9 whole entry, looked up): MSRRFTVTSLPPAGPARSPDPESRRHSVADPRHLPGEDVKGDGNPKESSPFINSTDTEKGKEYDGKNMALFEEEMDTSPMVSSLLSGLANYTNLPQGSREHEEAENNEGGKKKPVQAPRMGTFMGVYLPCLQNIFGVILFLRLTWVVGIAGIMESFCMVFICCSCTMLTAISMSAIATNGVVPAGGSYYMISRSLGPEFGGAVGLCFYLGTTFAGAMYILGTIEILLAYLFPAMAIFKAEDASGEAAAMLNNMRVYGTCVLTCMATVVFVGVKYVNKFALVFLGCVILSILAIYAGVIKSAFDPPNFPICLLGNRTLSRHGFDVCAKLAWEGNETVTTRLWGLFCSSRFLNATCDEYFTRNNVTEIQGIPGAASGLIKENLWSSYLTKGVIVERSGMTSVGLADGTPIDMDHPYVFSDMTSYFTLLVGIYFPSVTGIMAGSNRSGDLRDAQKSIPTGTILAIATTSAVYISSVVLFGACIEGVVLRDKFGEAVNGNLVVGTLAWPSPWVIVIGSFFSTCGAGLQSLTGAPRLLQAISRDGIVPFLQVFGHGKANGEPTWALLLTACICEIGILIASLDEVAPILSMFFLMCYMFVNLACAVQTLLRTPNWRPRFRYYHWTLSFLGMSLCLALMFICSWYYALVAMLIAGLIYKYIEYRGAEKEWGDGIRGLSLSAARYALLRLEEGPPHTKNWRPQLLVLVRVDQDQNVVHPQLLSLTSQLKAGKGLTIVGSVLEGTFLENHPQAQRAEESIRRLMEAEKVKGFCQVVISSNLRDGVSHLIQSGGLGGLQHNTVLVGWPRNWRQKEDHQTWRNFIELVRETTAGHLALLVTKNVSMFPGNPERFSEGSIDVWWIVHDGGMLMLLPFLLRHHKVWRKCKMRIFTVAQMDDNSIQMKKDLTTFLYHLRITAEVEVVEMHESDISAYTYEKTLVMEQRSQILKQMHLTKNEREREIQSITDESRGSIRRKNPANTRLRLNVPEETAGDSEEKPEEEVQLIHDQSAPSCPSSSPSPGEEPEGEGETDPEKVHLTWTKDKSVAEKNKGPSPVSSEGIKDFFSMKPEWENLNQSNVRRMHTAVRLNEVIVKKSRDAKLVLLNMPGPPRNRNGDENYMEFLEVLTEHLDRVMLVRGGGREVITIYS
# ROMK primary: modulators of human ROMK potassium channel. P48048. Tet-inducible ROMK, thallium flux fluorescence; actives lie on both sides. B-score at 10 µM. hit rate 2% among 130,000. AID 1918;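 active means signal ratio slope over the read window, or its plate-corrected B-score, at least 3 SD from the plate mean, either direction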;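 further: B-score of the F/F0 ratio slope over 7 to 12 s after thallium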
# Lmaj promast: inhibitors of Leishmania major promastigote growth; AID 1063; hit rate 9% among 200,000; inhibition, % at 10 µM; Leishmania major promastigotes, resazurin fluorescence viability; in the data active means inhibition above about 50%;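 further: promastigotes grown with compound for 44 hours at 28 °C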
# ROMK hit retest: confirmation of human ROMK potassium channel modulators. AID 1917. normalized thallium flux (F/F0 slope) at 10 µM. shares compounds with ROMK primary. hit rate 54% among 3,000. ROMK thallium flux, fluorescence ratio; stronger effect = lower value;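 active means Flux at 10 µM at least 3 SD below or above vehicle control mean in one or both replicates; inconclusive means no clear call, values can overlap the other calls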
# Starred values were filed as active, the others as inactive; ? = inconclusive; · = no result shown.
SMILES,WT yeast gro inh,Diaph act CS,Diaph inh CS,KCC2 mod,ROMK primary,Lmaj promast,ROMK hit retest
c1ccc2c(c1)CCN(C1=Nc3cccc4cccc1c34)C2,31.6,0.8,22.5,-0.293,-2.03*,69.0*,0.0539*
C=CCOc1ccc(C=Nc2ccc(C)c(Cl)c2)c(O)c1,-6.8,0.8,16.9,0.692,0.119,-6.1,·
Cc1cc(C)nc(SCc2nnc(SCC(=O)Nc3ccc(Cl)c(C(F)(F)F)c3)o2)n1,14.4,0.8,22.3,-0.326,-3.94*,-4.7,0.0643*
COc1ccc(S(=O)(=O)N(C)C)cc1NC(=O)COC(=O)c1nc2nccc(C)n2n1,·,·,·,0.873,·,·,0.0751
Cc1nc(NC(=O)CC(C)C)sc1-c1csc(Nc2ccc(Cl)cc2Cl)n1,0.1,0.9,8.7,0.983,·,8.1,·
O=C(COC(=O)c1c2c(nc3ccccc13)CCCC2)Nc1ccc2c(c1)OCO2,-6.7,0.8,21.8,-0.28,·,59.3*,0.0751
CCN1C(=C2C(=O)c3ccccc3C2=O)C=Cc2ccccc21,8.7,0.9,7.8,-0.454,-0.025,27.0,·
O=C(O)c1ccc(Nc2nc(-c3cccnc3)nc3ccccc23)cc1,-7.6,0.8,20.0,-0.307,·,-2.1,·
Cc1occc1C(=O)NC1CCCCCC1,13.6,0.7,25.7,0.446,3.09*,1.3,0.0734
COc1ccc(S(=O)(=O)N2CCC(C(=O)NCc3ccccn3)CC2)cc1C,8.1,0.9,10.7,-0.763,0.56,-3.3,·
COc1ccc2c(c1)Cc1sc(NC(=O)c3cccs3)nc1-2,1.3,0.8,22.1,-1.36,-4.13*,20.6,0.0758
O=C(Nc1ccccc1Cl)c1csc(-c2cccnc2)n1,·,·,·,-0.314,5.18*,·,0.101*
CCOc1cccc(OCCOCCNC(C)(C)C)c1,8.3,0.8,19.1,0.806,0.404,28.4,·
Cc1ccc(S(=O)(=O)N2CCN(C(=O)c3ccccc3)CC2)cc1,-0.2,0.9,8.9,0.232,0.655,1.6,·
NC(=O)CSc1nnc(-c2ccccn2)n1N,·,·,·,0.423,-0.802,·,·
COc1ccc(C)cc1N(C(=O)c1ccccc1F)c1nc2ccccc2s1,-0.4,0.8,22.2,-0.102,-2.5*,12.5,0.0746
CC(C)C(=O)N1CCC(c2nc(-c3ccc(S(=O)(=O)N4CCN(C)CC4)cc3)no2)CC1,-10.2,0.9,8.9,-0.352,0.0445,-1.2,0.0903
COc1ccc(N2CCN(CC(=O)c3c[nH]c4ccccc34)CC2)cc1,·,·,·,0.351,·,·,·
CC(C)Sc1nc2c([nH]1)c(=N)ncn2Cc1ccccc1,24.2,1.1,-10.9,-0.878,-4.41*,1.8,0.057*
CCCCCNc1nc(-c2ccccc2)nc(-n2ccnc2)n1,13.6,1.1,-5.2,0.737,·,39.7,0.0847
O=C(NCCCOc1cccc(CN2CCCCC2)c1)c1ccc(Cl)c(Cl)c1,-10.8,0.9,5.0,0.539,-3.47*,66.3*,0.0568*
O=C(N/N=C/c1ccc[nH]1)c1ccc2c(c1)OCO2,-19.7,0.8,19.6,-0.874,0.569,-15.1,·
CCc1ccc(N(C(C)=O)C2C=CS(=O)(=O)C2)cc1 (stereo not given),-7.0,0.8,19.0,-1.15,·,-2.6,·
CCn1c(C(C)NC(=O)c2cccs2)n[nH]c1=S (stereo not given),-1.1,0.9,14.0,0.0606,·,-4.3,·
Cc1nc2c(-c3ccccc3)c(C)nn2c(C)c1CCC(=O)NCc1ccco1,12.1,0.7,26.0,·,·,-3.5,·
SMILES,WT yeast gro inh,Diaph act CS,Diaph inh CS,KCC2 mod,ROMK primary,Lmaj promast,ROMK hit retest
CCNC(=O)c1ccccc1NC(=O)c1cccc(S(=O)(=O)N2CCC(C)CC2)c1,8.9,0.8,16.8,-0.497,·,17.3,0.0719
OC(COCc1ccc(Cl)cc1)CN1CCN(CC(O)COCc2ccc(Cl)cc2)CC1 (stereo not given),58.0*,1.1,-10.1,-0.00157,-2.98*,99.6*,0.0536*
O=C(O)C1CCCCC1C(=O)NCCc1ccncc1 (stereo not given),6.1,0.9,8.6,-0.0838,2.41*,-2.0,0.0725
COc1ccc(Cl)cc1NC(=O)CN(C)CC(=O)Nc1ccccc1N1CCOCC1,17.1,0.8,18.8,0.686,5.09*,54.4*,?
Cc1ccc(C(=O)O)cc1N=Cc1cc(Br)cc(Br)c1O,-4.3,0.8,19.3,0.0186,5.13*,17.7,0.108*
CCOC(=O)CC(Nc1nc(N2CCOCC2)nc(N2CCOCC2)n1)c1ccccc1Cl (stereo not given),9.0,0.9,12.3,-0.98,·,19.7,·
COC(=O)c1c(NC(=O)CSc2nnc(-c3ccco3)n2Cc2ccccc2)sc(C)c1C,47.8,0.4,57.2*,-0.716,-3.06*,64.8*,0.0645*
CSCCC(NS(=O)(=O)c1ccc(Cl)cc1)C(=O)OCC(=O)N1CCOCC1 (stereo not given),-13.0,·,·,0.866,6.32*,-7.3,0.094
O=C(CCCc1cccs1)Nc1nccs1,8.1,1,3.1,0.265,-0.553,-2.9,·
O=S(=O)(Nc1nc2ccccc2nc1Nc1ccc(N2CCOCC2)cc1)c1cc(Cl)ccc1Cl,52.1,0.9,8.6,-1.78,·,1.9,0.0571*
CNC(=O)c1nnsc1S(=O)c1ccc(Cl)cc1 (stereo not given),58.9,0.9,10.9,0.615,-8.78*,100.3*,0.049*
NS(=O)(=O)c1ccc2nc(NC(=O)c3ccncc3)sc2c1,-2.3,1,0.2,0.559,1.5,-3.2,·
CCOc1ccc(NC(=O)C2CSC(c3ccncc3)=N2)cc1 (stereo not given),5.9,0.9,10.1,0.786,0.327,-5.6,·
CN(Cc1ccccc1)Cc1nc2c(c(=O)n(C)c(=O)n2C)n1CCCc1ccccc1,41.1,0.8,16.1,-0.474,-3.56*,28.6,0.0645*
N#Cc1ccc(OCC(=O)OCC(=O)Nc2cc(C(F)(F)F)ccc2N2CCOCC2)cc1,-5.2,0.9,6.1,-0.792,·,0.5,·
CC(C)(C)OC(=O)N1CCC(CNC(=O)Nc2ccccc2)CC1,·,·,·,-0.103,-0.768,·,·
NC(=O)NC(=O)COC(=O)c1ccc(Cl)c(S(=O)(=O)N(Cc2ccccc2)c2ccc(Cl)cc2)c1,30.8,0.7,25.6,-0.666,-0.634,1.4,·
Cc1cccc(-n2c(Cc3ccccc3)nnc2SCc2ccc([N+](=O)[O-])cc2)c1,32.2,0.7,27.1,-1.74,-7.43*,8.4,0.0437*
